Ecoli WT expand – growth inhibitors of wild-type E. coli, primary screen, strain BW25113, expanded library, OD600. OD600 absorbance. growth inhibition, % at 100 µM. 98,000 tested, 0.15% active;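 active means growth inhibition above about 50% at one test dose, limit read from the data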;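 further: growth measured after 20 h incubation at 37 °C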
PostGolgi yeast – phenotypic screen on post-Golgi transport, primary screen. inhibition, % at 10 µM. post-Golgi transport phenotypic cell assay. 98,000 tested, 0.9% active;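 further: yeast cells grown in 1536-well plates; yeast grown about 18 h at 30C before absorbance read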
tolC growth inh – growth inhibitors of E. coli tolC mutant, primary screen, strain BW25113 ΔtolC::kan, 384-well; OD615; growth inhibition, % at 10 µM (by protocol); 65,000 tested, 2.2% active;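 active means growth inhibition at or above a cutoff equal to the mean over every tested compound plus 3 SD, cut at about 60% in these data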;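 further: growth measured after 20 h incubation at 37 °C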
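Test system: tolC-deleted E. coli BW25113; medium: LB with kanamycin 50 µg/mL; compound: single-point testing at 10 µM; incubation: 20 h compound exposure of bacteria at 37 °C; signal: OD at 615 nm; evaluation: growth inhibition in percent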
PostGolgi ctrl – growth inhibition of yeast control strain, primary screen, counter-screen for post-Golgi transport modulator project | efflux-deficient yeast background strain, growth absorbance A615, 16 h | inhibition, % at 10 µM | 98,000 tested, 5% active | AID 738, 2007
Large screens that a line does not name were inactive. This is a sample that favours compounds with a hit; in the whole collection about 6.3% have one here. Unless noted, no stated cut-off is given here; in the data, active means inhibition above about 30%; inactive means the rest.

COC(=O)CSc1nnc(CNc2ccc(Cl)cc2)n1-c1ccccc1	PostGolgi yeast 62.6, PostGolgi ctrl 64.9 (no result: tolC growth inh)
Cc1ccc(-n2c(Cc3cccn3C)nnc2SCC(=O)N2CCc3ccccc32)cc1	PostGolgi ctrl 45
COc1ccc(CN(C)C2CCCCC2)c(C)c1C	none (no result: tolC growth inh)
CN1CCN(S(=O)(=O)c2ccc(Br)s2)CC1	none
CCOc1ccc(C2/C(=C(/O)c3ccc(F)cc3)C(=O)C(=O)N2CCCN(C)C)cc1 (stereo unspecified)	PostGolgi ctrl 44
COC(=O)c1cc2c(-c3ccccc3)c(C)c3ccccn3c-2c1C(=O)OC	PostGolgi ctrl 42 (no result: tolC growth inh)
COC(=O)c1ccc(N=C2S/C(=C\c3cc(C)n(-c4cccnc4)c3C)C(=O)N2C)cc1	PostGolgi ctrl 32 (no result: tolC growth inh)
CCc1ccc2c(COC(=O)c3n[nH]c4ccccc34)cc(=O)oc2c1	PostGolgi ctrl 37
COc1cccc(-c2nc(-c3ccc(NC(=O)Cc4ccccc4OC)cc3)no2)c1	none
Cc1cccc(C)c1NC(=O)C(NC=O)c1ccc(N(C)C)cc1 (stereo unspecified)	none
Oc1cccc(-c2nc3ccc4ccccc4c3c3c2CCC3)c1	PostGolgi yeast 55, PostGolgi ctrl 44 (no result: tolC growth inh)
O=C(NCc1ccccc1)C(c1ccccc1)N(Cc1cccs1)C(=O)c1cnccn1 (stereo unspecified)	PostGolgi ctrl 40.2 (no result: tolC growth inh)
O=C(Nc1ccc2c(c1)OCCO2)c1cc(-n2cnnc2)ccc1Cl	none
CC(C)(c1ccccc1)c1ccc(OCCCNCCO)cc1	none (no result: tolC growth inh)
CCN(CC)C(=O)C(=O)N/N=C/c1ccc(Br)cc1	none (no result: tolC growth inh)
CCOc1ccccc1OCCCOc1ccc([N+](=O)[O-])cc1Cl	PostGolgi ctrl 37.9 (no result: tolC growth inh)
O=C(c1ccco1)N1N=C(c2cccs2)CC1c1ccc(F)cc1 (stereo unspecified)	PostGolgi ctrl 35 (no result: tolC growth inh)
COC(=O)Nc1ccc(S(=O)(=O)NCCO)cc1	none (no result: tolC growth inh)
O=C(NCCSCc1ccc(Cl)cc1Cl)c1ccc(CN2CCOCC2)cc1	PostGolgi yeast 75.6, PostGolgi ctrl 31.1 (no result: tolC growth inh)
CC1(O)N(Cc2ccccc2)C(=O)OC12CCCCC2 (stereo unspecified)	PostGolgi ctrl 46
Cc1cc(C)n(-c2cc(N3CCOCC3)nc(-c3ccccc3)n2)n1	PostGolgi ctrl 42
Cc1ccc(-n2c(CNc3ccc(F)cc3)nnc2SCC(N)=O)cc1	none (no result: tolC growth inh)
Cc1c(Cl)cccc1NC(=O)C1NC(=O)CC1c1ccccc1 (stereo unspecified)	none (no result: tolC growth inh)
Cc1onc(-c2c(Cl)cccc2Cl)c1C(=O)N/N=C(\N)COc1ccc(Cl)cc1	PostGolgi ctrl 32 (no result: tolC growth inh)
CCOC(=O)N1CCC(N(C(=O)Nc2ccc(Cl)c(Cl)c2)C(C)CC)CC1 (stereo unspecified)	PostGolgi ctrl 39.2
COc1ccc(C(c2nnnn2Cc2ccc(F)cc2)N2CCN(c3ccc(OC)cc3)CC2)cc1 (stereo unspecified)	none
O=C(O)c1nn(-c2ccccc2)ccc1=O	none (no result: tolC growth inh)
CCOc1ccc(C(=O)NN2C(=O)C3C4C=CC(O4)C3C2=O)cc1 (stereo unspecified)	none (no result: tolC growth inh)
Cn1ncc(N=Cc2ccccc2)c1C(=O)Nc1cccc(Cl)c1	none (no result: tolC growth inh)
COc1ccc(/C=N/NC(=O)c2ccn[nH]2)cc1COc1ccc(F)cc1	none (no result: tolC growth inh)
CN(C)CCNC=C(C(=O)Nc1ccc(Cl)cc1Cl)C(=O)Nc1ccc(Cl)cc1Cl	PostGolgi yeast 40, PostGolgi ctrl 99 (no result: tolC growth inh)
CCOC(=O)N1CCN(C(=O)Nc2cccc(Cl)c2)CC1	none (no result: tolC growth inh)
Cc1ccc(S(=O)(=O)N(CC(=O)N2CCC(C)CC2)Cc2ccccc2F)cc1	PostGolgi ctrl 37 (no result: tolC growth inh)
Cc1nnc(NC(=O)c2c(-c3ccccc3)noc2C)s1	none (no result: tolC growth inh)
Cc1ccc(C)c(N2CCN(C(=O)c3ccc(NS(=O)(=O)c4c(C)noc4C)cc3)CC2)c1	tolC growth inh 80
O=C(Nc1ccccc1N1CCOCC1)c1ccccc1NS(=O)(=O)c1ccc(F)c(F)c1	none (no result: tolC growth inh)
COc1ccc(C2(C)NC(=O)N(CC(=O)Nc3ccc4c(c3)OCO4)C2=O)cc1OC (stereo unspecified)	none (no result: tolC growth inh)
O=C(Nc1ccc2c(c1)OCO2)C1COc2ccccc2O1 (stereo unspecified)	none
c1ccc2c(c1)ncn2CCCOc1ccc2c(c1)CCC2	PostGolgi ctrl 34 (no result: tolC growth inh)
Cc1ccc2c(c1)cc(CN(Cc1cccs1)C(=O)c1ccco1)c1nnnn12	PostGolgi ctrl 42
O=C(COC(=O)CSCC(=O)N1CCCCC1)Nc1ccc(Cl)cc1	PostGolgi ctrl 36.1
CC(C)NC(=O)COC(=O)c1ccc(Cl)c(S(=O)(=O)N2CCCC2)c1	PostGolgi ctrl 32 (no result: tolC growth inh)
O=C(COc1ccc(S(=O)(=O)N2CCOCC2)cc1)Nc1ccccc1C(F)(F)F	none (no result: tolC growth inh)
CN1C(=O)OC(C)(CCc2ccccc2)C1(C)O (stereo unspecified)	none
OC(Cn1ccnc1)c1ccc(Cl)cc1Cl (stereo unspecified)	PostGolgi yeast 76.5
CC(C)CNC(=O)CN(C1CCCCC1)S(=O)(=O)c1ccccc1	none
COc1cc2c(C#N)c(N3CCc4ccccc4C3)nc(N)c2c(N)n1	tolC growth inh 74, PostGolgi ctrl 77
O=[N+]([O-])c1cccc(/C=N/Nc2cc(Cl)nc(-c3ccccc3)n2)c1	none (no result: tolC growth inh)
CC1CCC(n2c(=S)[nH]c3ccccc3c2=O)CC1 (stereo unspecified)	PostGolgi ctrl 49
COC(=O)c1ccc(Oc2nc(N3CCCCC3)nc(N3CCOCC3)n2)cc1	tolC growth inh 66
Cc1nc2c3ccccc3[nH]c(=O)n2n1	none (no result: Ecoli WT expand, PostGolgi yeast, PostGolgi ctrl)
Cc1cc2c(cc1C)CSC(c1c(O)ccc3ccccc13)SC2	PostGolgi yeast 103, PostGolgi ctrl 100 (no result: tolC growth inh)
CCN(CC)CCCN1C(=O)C(O)=C(C(=O)c2ccco2)C1c1ccc(OC(C)C)cc1 (stereo unspecified)	PostGolgi ctrl 43
CCc1nnc2sc(-c3cc(-c4ccccc4)nc4ccccc34)nn12	PostGolgi ctrl 33.9
CC1=C(C(=O)OC(C)C)C(c2ccccc2Cl)CC(=O)N1 (stereo unspecified)	none
N#C/C(=C/c1ccc(Sc2nc3ccccc3[nH]2)o1)c1cccc(F)c1	PostGolgi ctrl 54.7 (no result: tolC growth inh)
C=CCNc1cc(C(F)(F)F)nc(-c2ccccn2)n1	none (no result: tolC growth inh)
CCCCc1c(CCC)c(=N)c2ccccc2n1C	none (no result: tolC growth inh)
O=c1nc(-c2ccccc2)c2ccccc2[nH]1	PostGolgi ctrl 59.4
Cc1sc2ncn(CC(=O)N(CC(=O)NC3CCCC3)Cc3cccs3)c(=O)c2c1C	none
COc1cc2c(cc1OC)CN(C(=O)CCCN1C(=O)c3ccccc3C1=O)CC2	none
CCn1c(CNc2ccc(Cl)cc2)nnc1SCc1ccccc1	PostGolgi yeast 98.8, PostGolgi ctrl 92.5 (no result: tolC growth inh)
C=C(C)C1CCC(C)=C1COC(=O)Nc1ccccc1 (stereo unspecified)	tolC growth inh 78
Cc1ccc([N+](=O)[O-])cc1NC(=O)CN(C(=O)c1ccc(Cl)cc1)C1CCCCC1	none (no result: tolC growth inh)
COc1ccc(N2CCN(C(c3ccccc3)c3nnnn3Cc3ccc(F)cc3)CC2)cc1 (stereo unspecified)	PostGolgi ctrl 34
CC(SCc1ccccc1)C(=O)NN=C1CCN(C)CC1 (stereo unspecified)	none (no result: tolC growth inh)
CCC(C)(C)n1c(=O)[nH]c2c(c1=O)CCC2	none
CCc1oc2c(C)c(O)ccc2c(=O)c1-c1ccc2ccccc2n1	none (no result: tolC growth inh)
O=[N+]([O-])c1ccc(OC/C=C2\Oc3ccc([N+](=O)[O-])cc3C2N2CCOCC2)cc1 (stereo unspecified)	PostGolgi ctrl 35 (no result: tolC growth inh)
CCc1ccc(NC(=O)c2ccc3nc(N)sc3c2)cc1	none (no result: tolC growth inh)
Cc1sc2nc(CN(C(=O)c3cccs3)C3CCCC3)[nH]c(=O)c2c1C	PostGolgi ctrl 34.1
COC(=O)c1ccc(N2CCOCC2)c(F)c1	none (no result: tolC growth inh)
CCCc1nc2oc3cc(OC)ccc3c(=O)c2c(=O)n1Cc1ccco1	tolC growth inh 61
CCOCCCn1c(=S)[nH]c2ncccc2c1=O	PostGolgi ctrl 33
O=C(Nc1ccc(N2CCN(Cc3ccccc3)CC2)cc1)c1ncn[nH]1	PostGolgi ctrl 31
